In ChEMBL document CHEMBL1154881, “Synthesis and antimicrobial activities of novel 1,5-diaryl pyrazoles” (2010):
In brackets after ≈: the same amount, converted by molar mass.

Key:
Assay type in all cases: functional
[1] = system: Trichophyton mentagrophytes; test: Antifungal activity against Trichophyton mentagrophytes after 3 to 4 days by serial plate dilution method
Procedure, shortened: (§1)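 Sabouraud's agar (peptone 1 g, D-glucose 4 g, agar 2 g per 100 ml water, pH 5.7) plates were lawned with spore suspension (a loopful in 3 ml normal saline) and dried 1 h at 37 °C. Wells were punched and filled with compound in DMSO at 10–50 mg/ml, with a DMSO control. Plates in triplicate, 37 °C for 3–4 days.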

[2] = system: Aspergillus fumigatus; test: Antifungal activity against Aspergillus fumigatus NCIM 902 after 3 to 4 days by serial plate dilution method; procedure, shortened: as §1
[3] = system: Talaromyces marneffei; test: Antifungal activity against Penicillium marneffei at 10 to 50 ug/ml after 3 to 4 days
[4] = system: Aspergillus flavus; test: Antifungal activity against Aspergillus flavus NCIM 524 after 3 to 4 days by serial plate dilution method; procedure, shortened: as §1
[5] = system: Talaromyces marneffei; test: Antifungal activity against Penicillium marneffei after 3 to 4 days by serial plate dilution method; procedure, shortened: as §1
[6] = system: Trichophyton mentagrophytes; test: Antifungal activity against Trichophyton mentagrophytes at 10 to 50 ug/ml after 3 to 4 days
[7] = system: Pseudomonas aeruginosa; test: Antibacterial activity against Pseudomonas aeruginosa ATTC 27853 after 24 hrs by disk diffusion method
Procedure, shortened: (§2)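 Disc diffusion, each concentration tested in triplicate on nutrient agar seeded separately with fresh bacteria. Incubation 37 °C, 24 h. Solvent and growth controls included. Zones of inhibition recorded. The K. pneumoniae strain was recultured.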

[8] = system: Klebsiella pneumoniae; test: Antibacterial activity against Klebsiella pneumoniae after 24 hrs by disk diffusion method; procedure, shortened: as §2
[9] = system: Escherichia coli; test: Antibacterial activity against Escherichia coli ATTC 25922 after 24 hrs by broth dilution method; conditions: ATTC 25922, 24 h
[10] = system: Staphylococcus aureus; test: Antibacterial activity against Staphylococcus aureus ATTC 25923 after 24 hrs by broth dilution method; conditions: ATTC 25923, 24 h
[11] = system: Escherichia coli; test: Antibacterial activity against Escherichia coli ATTC 25922 after 24 hrs by disk diffusion method; procedure, shortened: as §2
[12] = system: Staphylococcus aureus; test: Antibacterial activity against Staphylococcus aureus ATTC 25923 after 24 hrs by disk diffusion method; procedure, shortened: as §2

Compound	inhibition zone (IZ) [1]	inhibition zone (IZ) [2]	MIC [3]	inhibition zone (IZ) [4]	inhibition zone (IZ) [5]	MIC [6]	inhibition zone (IZ) [7]	inhibition zone (IZ) [8]	MIC [9]	MIC [10]	inhibition zone (IZ) [11]	inhibition zone (IZ) [12]
Cc1cc(C2CCCCC2)n(O)c(=O)c1.NCCO [CICLOPIROX OLAMINE]	27 mm	26 mm	6.25 µg/mL	27 mm	23 mm	3.12 µg/mL	–	–	–	–	–	–
C=CCNC(=O)NNC(=O)c1sc(-c2cc(-c3ccc(Cl)cc3)n(-c3ccc(F)cc3)n2)nc1C	19 mm	23 mm	12.5 µg/mL (≈ 24.5 µM)	21 mm	21 mm	12.5 µg/mL (≈ 24.5 µM)	<10 mm	21 mm	12.5 µg/mL (≈ 24.5 µM)	12.5 µg/mL (≈ 24.5 µM)	22 mm	21 mm
Cc1nc(-c2cc(-c3ccc(Cl)cc3)n(-c3ccc(F)cc3)n2)sc1C(=O)NNC(=S)NC(=O)c1ccccc1	<10 mm	<10 mm	–	<10 mm	<10 mm	–	<10 mm	<10 mm	–	–	<10 mm	<10 mm
O=C(Nc1ccc(Cl)nc1)c1cc(-c2ccc(Cl)cc2)n(-c2ccc(F)cc2)n1	<10 mm	<10 mm	–	<10 mm	<10 mm	–	<10 mm	<10 mm	–	–	<10 mm	<10 mm
CCOC(=O)c1sc(NC(=O)c2cc(-c3ccc(Cl)cc3)n(-c3ccc(F)cc3)n2)nc1C	<10 mm	<10 mm	–	<10 mm	<10 mm	–	<10 mm	<10 mm	–	–	<10 mm	<10 mm
Fc1ccc(-n2nc(-c3nc(-c4ccc(Cl)cc4)cs3)cc2-c2ccc(Cl)cc2)cc1	19 mm	<10 mm	–	<10 mm	<10 mm	–	16 mm	17 mm	12.5 µg/mL (≈ 26.8 µM)	–	21 mm	<10 mm
Cc1nc(NC(=O)c2cc(-c3ccc(Cl)cc3)n(-c3ccc(F)cc3)n2)sc1C(=O)O	<10 mm	<10 mm	–	<10 mm	<10 mm	–	<10 mm	<10 mm	–	–	<10 mm	<10 mm
Cc1nc(-c2cc(-c3ccc(Cl)cc3)n(-c3ccc(F)cc3)n2)sc1-c1n[nH]c(=O)o1	<10 mm	<10 mm	–	<10 mm	<10 mm	–	<10 mm	<10 mm	–	–	<10 mm	<10 mm
